# Compound activity from PubChem.
# PDI turbidity = PDI (human) enzyme inhibition; P07237; PDI insulin aggregation turbidity, A650, 90 min; inhibition, % at 10 µM; actives 0.052% (n = 350,000);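 active = mean inhibition across replicates of 30% or more, whatever share of single replicates reach that level; inconclusive = mean inhibition below 30% while every single replicate reaches 30%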
# ERp5 inh = inhibitors of human ERp5 | ERp5 insulin aggregation, absorbance 650 nm, 90 min | inhibition, % at 9.99 µM | actives 0.05% (n = 350,000);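 active = mean replicate inhibition above about 25%, with every replicate also reaching it, limit read from the data, passing the limit was not always enough; inconclusive = only one of those two criteria met; inactive = neither criterion met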
# Target sequence (Q15084 whole entry, looked up): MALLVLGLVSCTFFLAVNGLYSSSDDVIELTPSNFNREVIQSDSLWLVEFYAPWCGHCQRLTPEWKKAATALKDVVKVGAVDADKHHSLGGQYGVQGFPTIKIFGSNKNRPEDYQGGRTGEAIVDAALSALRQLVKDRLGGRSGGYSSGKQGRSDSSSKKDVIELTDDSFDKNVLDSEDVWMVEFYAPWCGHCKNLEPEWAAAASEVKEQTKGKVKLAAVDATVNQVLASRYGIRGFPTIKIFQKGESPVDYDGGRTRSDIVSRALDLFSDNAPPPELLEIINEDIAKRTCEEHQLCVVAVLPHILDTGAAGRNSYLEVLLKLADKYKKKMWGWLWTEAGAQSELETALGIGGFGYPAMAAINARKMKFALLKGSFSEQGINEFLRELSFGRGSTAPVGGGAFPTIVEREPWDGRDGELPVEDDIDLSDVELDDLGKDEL
# AF4-AF9 inh = blocks AF4 peptide binding to human AF9 | P42568 | actives 0.47% (n = 350,000) | AID 651704 | AlphaScreen, biotin-AF4 peptide binding to FLAG-AF9 | inhibition, % at 10 µM;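 active = every replicate reaching a set inhibition limit, whatever the replicate mean, cut at about 25% in these data; inconclusive = mean inhibition reaches that limit but some replicates miss it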;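 note: 0% = plate neutral control median and 100% = total signal loss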
# FN deposit inh = fibronectin deposition inhibition; AH1F fibroblasts, Alexa488-fibronectin deposition fluorescence, overnight; actives 0.086% (n = 350,000); inhibition, % at 12.6 µM;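 active = mean inhibition across replicates of 30% or more, regardless of how many single replicates reach that level; inconclusive = mean under 30% yet at least half of replicates reach 30%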;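 note: positive control wells lacked labelled fibronectin entirely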
#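 Schedule: 1 h cell adhesion before compound, then overnight fibronectin incubation; test system: AH1F fibroblast monolayer depositing Alexa488-labelled fibronectin into matrix; quantity: 10000 AH1F cells per well; probe or stimulus: fluorescent fibronectin at 24 nM final; signal: fluorescence, ex 485 nm, em 525 nm; evaluation: percent inhibition as loss of matrix-bound fibronectin fluorescence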
# ARNT-TACC3 inh = disrupts binding between human ARNT and TACC3; AlphaScreen His-ARNT PAS-B/GST-TACC3 binding, luminescence; TACC3 fragment carries E629A point mutation; inhibition, % at 9.99 µM; actives 0.66% (n = 390,000);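 active = mean inhibition of replicates at least 50% and at least half of replicates each reaching 50%; inconclusive = half or more replicates reach 50% but mean below 50%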;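 note: 0% = complete ARNT plus TACC3 wells and 100% = ARNT alone without TACC3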
# FGF22 binding = FGF22 (human) thermal shift binding; recombinant FGF22 thermal shift, SYPRO orange fluorescence; percent of sucrose octasulfate shift, DMSO zero; actives 1.5% (n = 340,000); activity (Tm shift, normalised), % at 9.99 µM; Q9HCT0;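 active = mean Tm shift, scaled 0 neutral to 100 positive control, at about 1.3% or above, every replicate too, limit read from the data; inconclusive = no clear call, values can overlap the other calls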
# Target sequence (Q9HCT0 whole entry, looked up): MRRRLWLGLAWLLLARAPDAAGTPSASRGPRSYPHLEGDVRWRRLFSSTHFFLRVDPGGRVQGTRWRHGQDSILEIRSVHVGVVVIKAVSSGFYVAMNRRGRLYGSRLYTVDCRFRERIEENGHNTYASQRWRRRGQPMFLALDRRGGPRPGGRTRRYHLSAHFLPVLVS
# Starred values were filed as active, the others as inactive; ? = inconclusive; . = no result given; ! = not confirmed by another sample. This is a sample that favours compounds with a hit; in the whole collection about 2.1% have one here.
SMILES,PDI turbidity,ERp5 inh,AF4-AF9 inh,FN deposit inh,ARNT-TACC3 inh,FGF22 binding
CC12CCC3C(CC=C4CC5(CCC43C)OCCO5)C1CCC2=O (stereo not drawn),-3,-1,-3,-13,1,44*
O=C(COC(=O)c1cccc(O)c1)Nc1ccc(Cl)cc1C(=O)c1ccccc1,0,2,0,2,3,52*
Cc1[nH]c2ccc(O)cc2c1CCN,11,-3,32*,-6,21,-1
CC[C@H](C)[C@@H]1NC(=O)CNC(=O)c2csc(n2)[C@H](C(C)(C)O)OC(=O)C(C)(C)[C@H](CCCC(C)(Cl)Cl)OC(=O)c2csc1n2,.,0,1,48*,.,0
CNC(=S)N(C)CCc1cc2c(c(OC)c1C=C1C(=O)NC(=O)NC1=O)OCO2,0,-1,65*,4,1,0
CC1(C)CC(=O)C(C2(O)C(=O)NC(=O)NC2=O)=C(O)C1,2,.,.,.,23*,.
COC1/C=C/C=C(\C)Cc2cc(O)c(Cl)c(c2)N(C)C(=O)CC(OC(=O)C(C)C)C2(C)OC2C(C)C2CC1(O)NC(=O)O2 (stereo not drawn),63*,6,0,-4,1,0
C/C(=N\N1CCCCCC1)c1c(O)n(-c2ccc(C)cc2)c(=O)[nH]c1=O,11,-2,-2,4,-1,44*
Cc1cccc(S(=O)(=O)N2[C@@H]3Cn4c(ccc(-c5ccncc5)c4=O)[C@H]2[C@@H](C(=O)O)[C@@H]3CO)c1,.,-10,-3,.,-13,0
COC(=O)[C@@H](N)CCCN=C(N)N[N+](=O)[O-],3,-4,-3,-1,-4,0
C=CCN(CC=C)Cc1c[nH]c2ccccc12,.,3,5,.,.,0
COC(=O)[C@@H]1[C@@H](CO)[C@@H]2Cn3c(ccc(-c4ccccc4F)c3=O)[C@H]1N2,.,0,-5,.,2,0
CC(C)(O)/C=C/C(=O)C(C)(O)C1C(O)CC2(C)C3CC=C4C(C=C(O)C(=O)C4(C)C)C3(C)C(=O)CC12C (stereo not drawn),15,5,3,46*,9,0
CCCN1[C@@H]2c3cccc(=O)n3C[C@H]1[C@H](CO)[C@H]2C(=O)N(C)C,.,0,0,.,5,0
CC1[C@H]2Cc3ccc(O)cc3[C@]1(C)CCN2C (stereo partly drawn),4,-2,.,.,-3,0
Cc1c(N=Cc2c(O)n(C)c(=O)[nH]c2=O)c(=O)n(-c2ccccc2)n1C,8,1,-1,1,.,0
CCCC(C)C1(CC)C(=O)NC(=O)N=C1N (stereo not drawn),10,-2,-2,11,2,44*
CC(=O)N1C[C@@H]2N[C@H](C1)C2c1ccccc1 (stereo partly drawn),.,.,.,-6,.,.
O=C1NC(=O)C(Nc2ccc(Cl)c(Cl)c2)C(=O)N1,-5,3,-1,.,25*,0
COc1cccc(-c2ccc([C@H]3[C@@H](CO)N4CCCCN(C(=O)Cc5ccncc5)C[C@@H]34)cc2)c1,.,2,-9,4,-1,0
O=C(Cc1ccccc1)N1C[C@@H]2[C@H](c3ccccc31)[C@@H](CO)N2Cc1ccccc1,.,-3,2,.,4,0
CCOC(=O)N1CCC(NC(=O)CCc2nc(C3=CCN(C)CC3)no2)CC1,1,-12,33*,2,1,0
O=C(Cc1ccccc1)N1CC2(C1)[C@H](c1ccccc1)[C@@H](CO)N2Cc1cccc(F)c1,.,-3,2,.,.,0
C=CCn1c(O)c(C(C)=NCCCn2ccnc2)c(=O)[nH]c1=O,-7,2,0,4,84*,0
O=C1NC(=O)C(=Cc2ccco2)C(=O)N1,-5,12,-5,2,-3,44*
SMILES,PDI turbidity,ERp5 inh,AF4-AF9 inh,FN deposit inh,ARNT-TACC3 inh,FGF22 binding
S=C(NCCc1ccccc1)NCCc1cnc[nH]1,-2,1,2,-13,57*,0
C=CCn1c(O)c(/C=N/NC(=O)c2ccncc2)c(=O)[nH]c1=O,-2,7,-4,3,78*,0
Cc1[nH]c2c(C(F)(F)F)cccc2c1CCN,1,.,.,.,-4,.
Cc1cccc(OP(=O)(Nc2ccc(F)cc2)Oc2cccc(C)c2)c1,-2,-2,-1,-7,-4,43*
Cc1ccc(C(=O)N[C@@H](C)CN2C3=NC[C@@H](Cc4ccccc4)N3C[C@H]2Cc2ccc(O)cc2)cc1Br,.,5,27*,6,.,0
CCCC[C@@H](C)C[C@@H](C)C(=O)N(C)[C@@H](CC(C)C)C(=O)N[C@H](C(=O)N(C)[C@H](C(=O)N1C[C@@H](O)C[C@H]1C(=O)N1C(=O)C=C[C@@H]1C)C(C)C)C(C)OC(C)=O (stereo partly drawn),37*,.,.,.,-1,.
COC(=O)[C@@H]1[C@@H](CO)[C@@H]2Cn3c(cccc3=O)[C@H]1N2Cc1nccs1,.,4,-2,.,2,0
C=CCN1CC[C@@]2(C)c3cc(O)ccc3CC1[C@@H]2C,8,7,-2,-10,-5,0
COC(=O)[C@H]1[C@H](CO)[C@H]2Cn3c(ccc(-c4ccc(OC)cc4)c3=O)[C@@H]1N2C(=O)c1ccccc1F,.,-9,-17,.,-3,0
Cc1ccc(OC(=O)N(C)C[C@@H]2OCc3ccccc3-c3c(n(C)c4ccccc34)C(=O)N([C@@H](C)CO)C[C@H]2C)cc1,.,-2,8,1,.,.
Cc1nc2c(=O)n(C)c(=O)nc-2n(C)n1,189*,.,.,.,19,.
CC1(O)CCC2C3CCC4=CC(=O)CCC4=C3C=CC21C (stereo not drawn),0,0,5,1,-1,43*
O=C(N/N=C/c1c(O)n(-c2ccccc2)c(=S)[nH]c1=O)c1ccccc1,-8,-1,13,4,64*,0
CC(C)NC(=O)N1C[C@@H]2C(c3ccccc3)[C@H](C1)N2CC1CC1 (stereo partly drawn),.,.,.,4,.,.
CN1CCN(CCOC2c3ccccc3CSc3ccc(Cl)cc32)CC1 (stereo not drawn),32*,.,.,10,-20,.
Cc1cc([N+](=O)[O-])c(Cl)cc1NC(=O)C(C)C,9,.,.,2,-4,.
